RGS7-Gao reg – RGS7-Galphao binding modulators, primary screen, biochemical, multiplexed bead flow cytometry | actives lie on both sides | binding response (% of control), % at 10 µM | 0.35% of 220,000 active | AID 1439, 2008; in the data active = binding response below about 49% or above about 150%; inconclusive = no clear call, values can overlap the other calls; inactive = in between;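 also: fluorescent Galphao held in activated GDP-AlF4 state binding bead-coupled RGS7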
Target sequence (P09471 whole entry, looked up): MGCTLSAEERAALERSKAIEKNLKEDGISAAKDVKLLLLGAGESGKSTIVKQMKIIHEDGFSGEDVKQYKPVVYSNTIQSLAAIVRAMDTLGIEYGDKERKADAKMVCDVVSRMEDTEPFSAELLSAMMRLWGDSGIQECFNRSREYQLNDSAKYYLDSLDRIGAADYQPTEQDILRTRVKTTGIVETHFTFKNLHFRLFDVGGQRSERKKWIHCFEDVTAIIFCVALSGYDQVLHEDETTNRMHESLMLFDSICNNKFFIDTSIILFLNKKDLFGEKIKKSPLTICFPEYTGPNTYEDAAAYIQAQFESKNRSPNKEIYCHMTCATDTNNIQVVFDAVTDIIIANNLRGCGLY
RGS8-Gao – RGS8-Galphao binding modulators, primary screen, biochemical, multiplexed bead flow cytometry; response (percent of control binding), % at 10 µM; Guanine nucleotide-binding protein G(o) subunit alpha (Homo sapiens), P09471; AID 1423, 2008; 0.34% of 220,000 active; actives lie on both sides; in the data active = response below about 60% or above about 140%; inactive = in between;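 also: Galphao activated as the GDP aluminium fluoride complex binding bead-coupled RGS8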
RGS16-Gao HTS – modulators of RGS16 binding to Galphao, primary screen, biochemical, human proteins, multiplexed bead flow cytometry | 0.38% of 220,000 active | binding response (% of control), % at 10 µM | bead-based flow cytometry RGS16-Galphao binding, fluorescence; actives lie on both sides | Regulator of G-protein signaling 16 (Homo sapiens) + Guanine nucleotide-binding protein …;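 also: Galphao activated by GDP with aluminum fluoride before binding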
Target sequence (O15492 whole entry, looked up): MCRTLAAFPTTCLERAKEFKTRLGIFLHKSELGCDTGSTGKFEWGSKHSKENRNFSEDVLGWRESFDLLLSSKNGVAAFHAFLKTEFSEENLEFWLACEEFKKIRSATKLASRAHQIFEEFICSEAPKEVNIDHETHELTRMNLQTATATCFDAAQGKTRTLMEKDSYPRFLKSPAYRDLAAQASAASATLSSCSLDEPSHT
Target sequence (P09471 whole entry, looked up): as the sequence (P09471 whole entry, looked up) above
ABCG2 block – ABCG2 efflux pump inhibitors, primary screen, multiplex with ABCB1, IgMXP3 cells, flow cytometry. JC-1 efflux. AID 1325, 2008. Broad substrate specificity ATP-binding cassette transporter ABCG2 (Homo sapiens), Q9UNQ0. inhibition, % at 6.6 µM. 0.1% of 190,000 active;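 active = inhibition above 80%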;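 also: 0% = DMSO and 100% = nicardipine control wells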
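Test system: IgMXP3 (ABCG2) plus far-red-tagged CCRF-Adr (ABCB1) cells / Amount: 3 million cells/mL in well / Reagent: JC-1 transporter substrate / Timing: 10 min compound exposure, 25 °C / Signal: flow cytometry, 530 nm JC-1 signal / Read-out: percent efflux inhibition, scaled nicardipine 100% to DMSO 0% / Benchmarks: nicardipine as high control, DMSO as low control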
RGS4-Gao reg – modulators of RGS4 binding to Galphao, primary screen, biochemical, multiplexed bead flow cytometry; actives lie on both sides; binding response (% of control), % at 10 µM; 0.33% of 220,000 active; AID 1415, 2008; in the data active = binding response below about 49% or above about 150%; inactive = in between;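 also: fluorescent Galphao activated with aluminum fluoride binding bead-coupled RGS4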
ABCB1 inh – ABCB1 efflux pump inhibitors, primary screen, cell-based, multiplex, flow cytometry, ABCG2 counter-screen; AID 1326, 2008; 0.067% of 190,000 active; ATP-dependent translocase ABCB1 (Homo sapiens), P08183; inhibition, % at 6.6 µM; CCRF-Adr cells, JC-1 efflux; in the data active = inhibition above about 40%;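 also: 0% = vehicle and 100% = reference inhibitor; higher value means more JC-1 retained so stronger ABCB1 efflux block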
RGS4-Gao HTS – modulators of RGS–Galpha-o binding, primary screen, biochemical, multiplexed beads, flow cytometry, RGS4/7/8/16/19; shares compounds with RGS16-Gao HTS; multiplexed bead flow cytometry; RGS4–Galpha-o binding response, % at 10 µM; 99% of 1,600 active; AID 1504, 2009;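 also: fluorescently labeled Galpha-o bound to GDP with aluminium fluoride binding biotinylated RGS beads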
Avidin counter – disruption of biotin probe capture by avidin, counter-screen for RGS protein interaction modulators, biochemical, flow cytometry, bead-based. 1,700 tested, under 10 active. shares compounds with RGS16-Gao HTS. inhibition, % at 10 µM. streptavidin beads, fluorescein-biotin binding;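 active = inhibition above 50%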;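 also: median green fluorescence of gated singlet beads compared with DMSO control wells; 0% = DMSO wells and 100% = complete loss of bead fluorescence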
RGS8-Gao single – RGS8-Galphao binding modulators, confirmation, biochemical, multiplexed bead flow cytometry, single concentration; shares compounds with RGS16-Gao HTS; bead-based flow cytometry RGS8-Galphao binding, fluorescence; actives lie on both sides; binding response (% of control), % at 10 µM; 3% of 1,700 active; AID 1836, 2009; in the data active = binding response below about 72% or above about 130%; inactive = in between;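 also: Galphao activated as GDP AlF4 complex before binding bead RGS8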
RGS7-Gao single – RGS7-Galphao binding modulators, confirmation, biochemical, multiplexed bead flow cytometry, single concentration; shares compounds with RGS16-Gao HTS; bead-based flow cytometry RGS7-Galphao binding; actives lie on both sides; response (percent of control binding), % at 10 µM; 7.8% of 1,700 active; in the data active = response below about 75% or above about 130%; inactive = in between;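 also: fluorescent Galphao activated with GDP and aluminum fluoride binding bead-coupled RGS7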
RGS16-Gao conf – modulators of RGS16-Galphao protein binding, confirmation, biochemical, single concentration, multiplexed bead flow cytometry | shares compounds with RGS16-Gao HTS | bead-based flow cytometry; actives lie on both sides | response (% of control binding), % at 10 µM | 4% of 1,700 active; in the data active = response below about 74% or above about 130%; inactive = in between;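 also: Galphao activated as the GDP aluminium fluoride complex binding bead-coupled RGS16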
RGS4-Gao single – modulators of RGS4-Galphao protein binding, confirmation, biochemical, single concentration, multiplexed bead flow cytometry; shares compounds with RGS16-Gao HTS; AID 1840, 2009; 4% of 1,700 active; actives lie on both sides; binding response (% of control), % at 10 µM; in the data active = binding response below about 74% or above about 130%; inactive = in between
RGS19-Gao conf – regulators of RGS19-Galphao binding, confirmation, biochemical, single point, multiplexed bead flow cytometry; AID 1841, 2009; shares compounds with RGS16-Gao HTS; response (percent of control binding), % at 10 µM; 5% of 1,700 active; bead-based flow cytometry RGS19-Galphao binding; actives lie on both sides; in the data active = response below about 50% or above about 160%; inactive = in between;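 also: 100% = no compound control and 0% = blank background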
Starred values were filed as active, the others as inactive; i = inactive; ? = inconclusive; . = no result shown; [ ] = another dose, or the depositor's remark. Sampled rows, rich in hits. Any-hit rate of the full collection: about 0.9%. Unless noted, no rule for the calls is given here.

SMILES | RGS7-Gao reg | RGS8-Gao | RGS16-Gao HTS | ABCG2 block | RGS4-Gao reg | ABCB1 inh | Avidin counter | RGS8-Gao single | RGS7-Gao single | RGS16-Gao conf | RGS4-Gao single | RGS19-Gao conf | others
CCOC(=O)c1ccccc1-c1csc(N)n1 | ? | 100.7 | 105.9 | 22.2 | 102.2 | 3.2 | . | . | . | . | . | .
O=C(N=C1SCC(=O)N1c1ccccc1Cl)c1ccccc1 | 97.2 | 99.7 | 97.8 | -1.0 | 98.6 | -0.4 | . | . | . | . | . | .
CC(=O)NS(=O)(=O)c1ccc(N=c2ssc3c2-c2ccc(C)cc2NC3(C)C)cc1 | 101.0 | 97.4 | 103.2 | -2.3 | 101.0 | -0.1 | . | . | . | . | . | .
O=C(NCc1ccccn1)c1nc(-c2ccc(C(F)(F)F)cc2)no1 | 97.0 | 100.6 | 104.1 | 0.1 | 99.0 | -0.1 | . | . | . | . | . | .
C=C(C)CCC1(C)NC(=O)N(c2ccccc2)N1 (configuration not stated) | ? | 78.8 | 52.0 | . | 41.3* | . | -0.5 | 96.9 | 95.3 | 96.3 | 96.1 | 93.3
COc1ccc(-c2cc(C(F)(F)F)c(C#N)c(SCC(=O)Nc3ccccc3C#N)n2)cc1 | 152.6*[activator] | 121.5 | 468.6 | 0.3 | 256.5*[activator] | 0.2 | -0.4 | 101.7 | 88.9 | 100.0 | 92.3 | 114.3
NC(=O)[C@@H]1CCCCNc2c(I)cc([N+](=O)[O-])cc2C(=O)N[C@@H](CCC(=O)O)C(=O)N[C@@H](CO)C(=O)N1 | 100.4 | 102.5 | 104.6 | -2.0 | 101.2 | -0.5 | . | . | . | . | . | .
O=c1[nH]cnc2c1oc1ccccc12 | 106.2 | 143.1*[activator] | 296.8 | 1.6 | 116.7 | 0.9 | -0.2 | 103.4 | 104.8 | 104.1 | 105.6 | 103.6 | RGS4-Gao HTS=116.7*
CC(C)(C)c1ccc(-c2noc(C(=O)NN)n2)cc1 | ? | 69.4 | 13.8* | . | 82.8 | . | -0.6 | 106.8 | 110.7 | 105.3 | 110.4 | 112.0 | RGS4-Gao HTS=82.8*
O=C(OCC(=O)N1CCCC1)c1c2c(nc3ccccc13)CCCCC2 | 104.7 | 106.6 | 114.7 | 7.6 | 104.6 | 2.4 | . | . | . | . | . | .
Nc1nc(NCCOCCO)nc(NCC2CCCO2)c1[N+](=O)[O-] (configuration not stated) | ? | 99.6 | 87.7 | . | 81.0 | . | . | . | . | . | . | .
Cc1cc(C)n(-c2ccc(S(=O)(=O)N3CCCC3)cc2[N+](=O)[O-])n1 | ? | 101.0 | 94.9 | . | 92.0 | . | . | . | . | . | . | .
CCOc1ccc(NC(=O)CSC(N)=O)cc1 | 105.5 | 162.6*[activator] | 242.6 | 4.3 | 99.5 | 0.4 | 1.1 | 102.6 | 89.8 | 99.9 | 95.3 | 90.6 | RGS4-Gao HTS=99.5*
Nc1[nH]nc2nc(-c3ccccc3)[nH]c(=O)c12 | ? | 100.8 | 101.1 | . | 99.9 | . | . | . | . | . | . | .
Cc1[nH]c2ccccc2c1C(c1ccncc1)N1CCN(c2ccccc2F)CC1 (configuration not stated) | 159.6*[activator] | 92.9 | 101.3 | 10.4 | 119.3 | 10.4 | 1.0 | 100.6 | 101.3 | 101.0 | 100.9 | 100.1 | RGS4-Gao HTS=119.3*
Cc1ccc(-c2nn(-c3ccccc3)cc2C(=O)N2CCN(c3ccccn3)CC2)cc1 | ? | 97.3 | 94.7 | 3.6 | 95.8 | 9.1 | . | . | . | . | . | .
CCOC(=O)c1oc2ccc(/C=N/O)c(Cl)c2c1C | 99.9 | 101.7 | 100.8 | 0.9 | 100.2 | 0.2 | . | . | . | . | . | .
CCOC(=O)Cc1csc(NC(=O)c2cc3c(s2)CCCC3)n1 | 111.9 | 100.8 | 101.2 | 0.0 | 104.8 | -0.2 | . | . | . | . | . | .
CCN(C(=O)CSc1cc(C)c2ccccc2n1)C1CCS(=O)(=O)C1 (configuration not stated) | 12.4* | 13.0* | 8.0* | -1.2 | 13.9* | -0.3 | -0.1 | 98.2 | 92.9 | 96.2 | 95.1 | 75.7
COc1ccccc1N1CCN(C(=O)C2CCC(Cn3c(=S)[nH]c4ccccc4c3=O)CC2)CC1 (configuration not stated) | 100.6 | 99.8 | 101.9 | 0.5 | 98.6 | 1.9 | . | . | . | . | . | .
CC(=O)N(C1=C(Cl)C(=O)c2ccccc2C1=O)C1CCCCC1 | ? | 53.7* | 3.0* | . | 87.0 | . | . | . | . | . | . | . | RGS4-Gao HTS=87.0*
O=C(Nc1ccc(C2=NCCN2)cc1)c1ccc(C(=O)Nc2ccc(C3=NCCN3)cc2)c(Cl)c1 | ? | 142.8*[activator] | 119.4 | . | 198.5*[activator] | . | -0.5 | 105.7 | 104.8 | 98.3 | 105.5 | 135.3
COC(=O)c1ccccc1OCCCCN1CC(C)OC(C)C1 (configuration not stated) | 254.2*[activator] | 99.2 | 102.1 | 3.3 | 113.0 | 1.1 | 2.4 | 91.9 | 58.8* | 83.1 | 69.5* | 45.8* | RGS4-Gao HTS=113.0*
CN(C(=O)c1cccs1)c1ccc(OCC(=O)N2CCC(C(N)=O)CC2)cc1 | ? | 101.8 | 99.5 | 0.3 | 102.2 | -0.2 | . | . | . | . | . | .
CC(=O)NC(Cc1c[nH]c2ccccc12)C(=O)OCC(=O)Nc1cc(C)on1 (configuration not stated) | 112.4 | 21.3* | 29.0 | 2.7 | 72.4 | 0.0 | -0.4 | 106.4 | 105.5 | 111.0 | 108.0 | 110.9 | RGS4-Gao HTS=72.4*

From PubChem
